Data set [1] concerns MRC5. The data set can be described thus: Cytotoxicity against human MRC5 cells assessed as mortality at 1 ug/ml relative to control. The format is cell-based. Summed up: (§1)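 MRC5 cells (normal lung tissue from a fetus), exposed to the test material at 1 or 10 μg/mL, with mortality scored against control. The method follows a previously published cytotoxicity procedure, with docetaxel as positive control.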

Data set [2] deals with Aedes aegypti. The data set can be described thus: Larvicidal activity against Aedes aegypti Paea assessed as mortality after 24 hrs by tube assay. It counts as functional. The conditions noted are these: read-out: LD50 (the source's name). Summed up: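 Tube assay on late third- or early fourth-instar larvae of the insecticide-susceptible Paea strain, kept at 28 ± 2 °C and 80 ± 20% RH. Compound in ethanol was added at five concentrations from 1 to 10 μg/mL, 10 tubes of 5 larvae each, in distilled water, with ethanol controls.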

In data set [3] the test system is MRC5. Put plainly: Cytotoxicity against human MRC5 cells assessed as mortality at 10 ug/ml relative to control. It counts as cell-based. A digest of the protocol: as §1
The subject of data set [4] is Aedes aegypti. The data set can be described thus: Larvicidal activity against Aedes aegypti Cayenne assessed as mortality at 50 ug/ml after 24 hrs by tube assay relative to control. The format is functional.
Data set [5] relates to Aedes aegypti. The data set can be described thus: Larvicidal activity against Aedes aegypti Paea assessed as mortality at 50 ug/ml after 24 hrs by tube assay relative to control. The format is functional.

A value given as a limit tells only on which side of the number the result lay.

As usually defined, the mortality is the share of the test organisms that died. On to `C[C@H]1C(=O)CC[C@@H]2[C@]1(C)CC[C@H]1[C@@]2(C)C[C@H](O)[C@@]2(C)[C@@H]3CC(C)(C)CC[C@]3(C)[C@@H](O)C[C@]12C`, for which the mortality was 16% in the data set with MRC5 [1] and 48% in the data set on MRC5 [3]. For the same compound, the LC50 in the data set on Aedes aegypti [2] was over 10 µM.
On the same counts, the results for `CC(=O)OC[C@]12[C@H](OC(C)=O)[C@H](OC(C)=O)[C@H]3OC(=O)C(C)(O)CCc4ncccc4C(=O)OC[C@@]4(C)O[C@@]1([C@H]3C)[C@@H](OC(C)=O)[C@@H]4C(=O)[C@@H]2OC(C)=O` (stereo partly drawn) are 24%, 38% and over 10 µM.
On the same counts, the results for `CC(=O)OC[C@]12[C@H](OC(=O)c3ccccc3)[C@H](OC(C)=O)[C@H]3OC(=O)C(C)(O)CCc4ncccc4C(=O)OC[C@@]4(C)O[C@@]1([C@H]3C)[C@@H](OC(C)=O)[C@@H]4C(=O)[C@@H]2OC(C)=O` (stereo partly drawn) are 15%, 15% and 9.4 µM.
`CC(=O)OC[C@]12[C@H](OC(C)=O)[C@H](OC(=O)c3ccccc3)[C@H]3OC(=O)C(C)(O)CCc4ccncc4C(=O)OC[C@@]4(C)O[C@@]1([C@H]3C)[C@@H](OC(C)=O)[C@@H]4[C@@H](OC(C)=O)[C@@H]2OC(C)=O` (stereo partly drawn): the mortality with MRC5 [1] came out at 15%; with MRC5 [3] it was 17%. Further, the LC50 in the data set on Aedes aegypti [2] is over 10 µM.
For `CC(=O)OC[C@]12[C@H](OC(=O)c3ccccc3)[C@H](OC(=O)c3ccccc3)[C@H]3OC(=O)C(C)(O)CCc4ncccc4C(=O)OC[C@@]4(C)O[C@@]1([C@H]3C)[C@@H](OC(C)=O)[C@@H]4C(=O)[C@@H]2OC(C)=O` (stereo partly drawn) the same measures were 18%, 21% and 2.7 µM.
With `CC1(C)[C@H](C(=O)O[C@H](C#N)c2cccc(Oc3ccccc3)c2)[C@@H]1C=C(Br)Br` [DELTAMETHRIN], the mortality at 50 µg/mL was 26% in the data set on Aedes aegypti [4] and 100% in the data set on Aedes aegypti [5].
For `CC(=O)O[C@@]12CO[C@@H]1C[C@H](O)[C@@]1(C)C(=O)[C@H](O)C3=C(C)[C@@H](OC(=O)[C@H](O)[C@@H](NC(=O)OC(C)(C)C)c4ccccc4)C[C@@](O)([C@@H](OC(=O)c4ccccc4)[C@H]21)C3(C)C` [DOCETAXEL ANHYDROUS], the mortality in the data set on MRC5 [1] is recorded as 0.0005%.

(Values after ChEMBL document CHEMBL4014270, “Aedes aegypti Larvicidal Sesquiterpene Alkaloids from Maytenus oblongata” (J Nat Prod, 2017).)
